Source: ChEMBL document CHEMBL4138145, “Cyclic Cystine-Bridged Peptides from the Marine Sponge Clathria basilana Induce Apoptosis in Tumor Cells and Depolarize the Bacterial Cytoplasmic Membrane” (J Nat Prod, 2017)
Values after ≈ are worked out from the molar mass of the structure shown. Active and inactive are the calls of the source. The rule behind the calls is not given here. Where a SMILES comes first, the peptide text is derived from it. Bridges are numbered along the chain shown (N, C = ends). The star is where a group is joined. X1 = CC(C)[C@H](C)C(=O)*; X2 = C(=C\c1ccccc1)/N*

Legend:
[1] = tested on: Mycobacterium tuberculosis; test: Antimicrobial activity against Mycobacterium tuberculosis H37Rv up to 100 uM after 5 days by resazurin dye based assay; format: functional, organism-based
How it was run: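 M. tuberculosis H37Rv was grown aerobically at 37 °C in Middlebrook 7H9 with ADS enrichment, 0.5% glycerol and 0.05% tyloxapol, then precultured to log phase (OD600 0.5−1). Cells were seeded at 1 × 10^5 per well on 2-fold dilutions over 100−0.78 μM and held 5 days at 37 °C. Resazurin was added for 16 h at ambient temperature, then cells were formalin-fixed and fluorescence read (ex 540, em 590 nm). Growth is relative to rifampicin (0%) and DMSO (100%).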

A2780 = test: Cytotoxicity against human A2780 cells assessed as reduction in cell viability after 72 hrs by MTT assay; format: functional, cell-based; conditions: A2780, 72 h
How it was run: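 A2780 ovarian carcinoma cells were grown in RPMI-1640 with 10% FBS, penicillin and streptomycin, about 9000 cells/well, preincubated overnight. Increasing compound concentrations were applied for 72 h, then MTT was added. Absorbance read at 544 nm minus the 690 nm reference.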

Ramos [2] = test: Cytotoxicity against human Ramos cells assessed as reduction in cell viability after 24 hrs by MTT assay; format: functional, cell-based
How it was run: (§1)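 Suspension cells at 5 × 10^5 cells/mL, exposed 24 h to varying compound concentrations; 0.1% v/v DMSO as negative control. MTT added to 1 mg/mL final for 60 min, cells pelleted, formazan extracted in DMSO for 25 min at rt, A570 read with 650 nm reference. Viability relative to DMSO set at 100%; IC50 from fitted curves.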

[3] = Cytotoxicity against human Jurkat 16 cells assessed as reduction in cell viability after 24 hrs by MTT assay; format: functional, cell-based; how it was run: as §1
NOMO-1 = test: Cytotoxicity against human NOMO1 cells assessed as reduction in cell viability after 24 hrs by MTT assay; format: functional, cell-based; conditions: NOMO-1, 24 h; how it was run: as §1
HL-60 = test: Cytotoxicity against human HL60 cells assessed as reduction in cell viability after 24 hrs by MTT assay; format: functional, cell-based; conditions: HL-60, 24 h; how it was run: as §1
Homo sapiens [4] = organism: Homo sapiens; test: Induction of apoptosis in human Jurkat 16 cells assessed as activation of caspase 3 at 10 uM using Ac-DEVD-AMC as substrate measured up to 4 hrs by immuno blot analysis; format: functional, cell-based
Homo sapiens [5] = organism: Homo sapiens; test: Induction of apoptosis in human Jurkat 16 cells assessed as maximum activation of caspase 3 at 10 uM using Ac-DEVD-AMC as substrate measured after 6 to 7 hrs by immuno blot analysis; format: functional, cell-based
Ramos [6] = test: Induction of apoptosis in human Ramos cells assessed as activation of caspase 3 at 10 uM using Ac-DEVD-AMC as substrate measured up to 4 hrs by immuno blot analysis; format: functional, cell-based
Ramos [7] = test: Induction of apoptosis in human Ramos cells assessed as maximum activation of caspase 3 at 10 uM using Ac-DEVD-AMC as substrate measured after 6 to 7 hrs by immuno blot analysis; format: functional, cell-based
Homo sapiens [8] = organism: Homo sapiens; test: Induction of apoptosis in human Jurkat 16 cells assessed as activation of caspase 3 at 1 uM using Ac-DEVD-AMC as substrate measured up to 4 hrs by […]; format: functional, cell-based
Homo sapiens [9] = organism: Homo sapiens; test: Induction of apoptosis in human Jurkat 16 cells assessed as maximum activation of caspase 3 at 1 uM using Ac-DEVD-AMC as substrate measured after 6 to 7 hrs by immuno blot analysis; format: functional, cell-based
Ramos [10] = test: Induction of apoptosis in human Ramos cells assessed as activation of caspase 3 at 1 uM using Ac-DEVD-AMC as substrate measured up to 4 hrs by immuno blot analysis; format: functional, cell-based
Ramos [11] = test: Induction of apoptosis in human Ramos cells assessed as maximum activation of caspase 3 at 1 uM using Ac-DEVD-AMC as substrate measured after 6 to 7 hrs by immuno blot analysis; format: functional, cell-based
Homo sapiens [12] = organism: Homo sapiens; test: Induction of apoptosis in human Jurkat 16 cells assessed as increase in PARP cleavage at 10 uM measured up to 4 to 8 hrs by immuno blot analysis; format: functional, cell-based
Ramos [13] = test: Induction of apoptosis in human Ramos cells assessed as increase in PARP cleavage at 10 uM measured up to 4 to 8 hrs by immuno blot analysis; format: functional, cell-based
How it was run: (§2)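 Ramos cells were exposed for 2–8 h with or without Q-VD-OPh 10 μM; staurosporine 2.5 μM served as positive control. Cells were lysed in Tris/Triton buffer with phosphatase and protease inhibitors. Then 25 μg protein was run on 10% SDS-PAGE and blotted to PVDF for PARP cleavage, with β-actin as loading control.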

Ramos [14] = test: Induction of apoptosis in human Ramos cells assessed as PARP cleavage at 10 uM cotreated with pan-caspase inhibitor QVD-OPh measured after 2 to 8 hrs by Western blot analysis; format: functional, cell-based; how it was run: as §2
MEF = test: Inhibition of autophagy in mouse MEF expressing mCitrine-hLC3B assessed as reduction in amino acid starvation-induced degradation of LC3 at 10 uM after 4 hrs by flow cytometry; format: functional, cell-based
How it was run: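 MEFs stably expressing mCitrine-hLC3B were held 4 h in full medium or EBSS starvation medium with 10 μM compound; bafilomycin A1 10 nM was the inhibition control. Cells were trypsinized, washed and read by flow cytometry for median mCitrine fluorescence. Values normalized to DMSO-treated full-medium cells; mean ± SD of 3 independent analyses; Student's t test.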

Staphylococcus aureus [15] = test: Antimicrobial activity against Staphylococcus aureus after 16 to 20 hrs by broth micro dilution method; format: functional
How it was run: (§3)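 Broth microdilution per CLSI in cation-adjusted Mueller-Hinton broth. Inoculum made by direct colony suspension, 5 × 10^5 CFU/mL final, added to serial 2-fold compound dilutions. Plates kept 16–20 h at 37 °C in ambient air. MIC is the lowest concentration with no visible growth. Strains are ATCC CLSI quality-control strains; A. baumannii 09987 is a Bonn clinical isolate.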

Enterococcus faecium = test: Antimicrobial activity against vancomycin-resistant Enterococcus faecium isolate BM 4147-1 after 16 to 20 hrs by broth micro dilution method; format: functional
Klebsiella pneumoniae = test: Antimicrobial activity against Klebsiella pneumoniae after 16 to 20 hrs by broth micro dilution method; format: functional, organism-based; how it was run: as §3
Klebsiella aerogenes = test: Antimicrobial activity against Enterobacter aerogenes after 16 to 20 hrs by broth micro dilution method; format: functional, organism-based; how it was run: as §3
Escherichia coli = test: Antimicrobial activity against Escherichia coli after 16 to 20 hrs by broth micro dilution method; format: functional, organism-based; how it was run: as §3
Pseudomonas aeruginosa = test: Antimicrobial activity against Pseudomonas aeruginosa after 16 to 20 hrs by broth micro dilution method; format: functional, organism-based; how it was run: as §3
Acinetobacter baumannii = test: Antimicrobial activity against Acinetobacter baumannii isolate 09987 after 16 to 20 hrs by broth micro dilution method; format: functional, organism-based; how it was run: as §3
Bacillus subtilis [16] = test: Induction of cell envelope stress in Bacillus subtilis isolate 1S34 assessed as increase in liaI promoter activity at 20 nmol after 14 to 18 hrs by beta-galactosidase reporter gene assay; format: functional, organism-based
How it was run: (§4)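 Agar-based β-galactosidase promoter-reporter assay. B. subtilis 1S34 grown to stationary phase in LB with spectinomycin 50 μg/mL, then set at 3 × 10^7 CFU/mL in LB soft agar (0.7%) containing X-Gal 150 μg/mL. Test compounds spotted at 20 nmol; reference antibiotics given on paper discs (5–30 μg). Plates read for promoter induction after 14–18 h at 30 °C.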

Bacillus subtilis [17] = test: Induction of cell envelope stress in Bacillus subtilis isolate 1S34 assessed as increase in ypuA promoter activity at 20 nmol after 14 to 18 hrs by beta-galactosidase reporter gene assay; format: functional, organism-based; how it was run: as §4
Bacillus subtilis [18] = test: Induction of DNA damage in Bacillus subtilis isolate 1S34 assessed as increase in yorB promoter activity at 20 nmol after 14 to 18 hrs by beta-galactosidase reporter gene assay; format: functional, organism-based; how it was run: as §4
Bacillus subtilis [19] = test: Induction of RNA damage in Bacillus subtilis isolate 1S34 assessed as increase in helD promoter activity at 20 nmol after 14 to 18 hrs by beta-galactosidase reporter gene assay; format: functional, organism-based; how it was run: as §4
Bacillus subtilis [20] = test: Induction of translation arrest in Bacillus subtilis isolate 1S34 assessed as increase in bmrC promoter activity at 20 nmol after 14 to 18 hrs by beta-galactosidase reporter gene assay; format: functional, organism-based
Staphylococcus aureus [21] = test: Disruption of inner membrane potential in Staphylococcus aureus NCTC 8325 at 0.2 uM measured after 30 to 60 mins by DiOC2(3) dye based fluorescence assay; format: functional, organism-based
How it was run: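 S. aureus NCTC 8325 grown to exponential phase in LB, resuspended in PBS at OD600 0.5, and loaded with 30 μM DiOC2(3) for 15 min before compound addition. Fluorescence read 30 and 60 min later: excitation 485 nm, emission 530 nm (green) and 630 nm (red). Controls were CCCP 5 μM and DMSO. Two runs on different days with independent cultures.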

**Q.** What does the source list for CC[C@H](C)[C@@H]1NC(=O)[C@@H](NC(=O)[C@@H](C)C(C)C)CSSC[C@@H](C(=O)N/C=C/c2ccccc2)NC(=O)[C@H]([C@@H](C)CC)NC(=O)[C@H]([C@@H](C)CC)NC(=O)[C@H]([C@@H](C)CC)NC1=O (X1-CIIIIC-X2; disulfide 1-6)?
**A.** Activity [1]: inactive; IC50 (A2780): 2.6 µM; IC50 (Ramos [2]): 5.9 µM; IC50 [3]: 4.6 µM; IC50 (NOMO-1): 10 µM; IC50 (HL-60): 28 µM; Activity (Homo sapiens [4]): Active; Activity (Homo sapiens [5]): Active; Activity (Ramos [6]): Active; Activity (Ramos [7]): Active; Activity (Homo sapiens [8]): inactive; Activity (Homo sapiens [9]): inactive; Activity (Ramos [10]): inactive; Activity (Ramos [11]): inactive; Activity (Homo sapiens [12]): Active; Activity (Ramos [13]): Active; Activity (Ramos [14]): inactive; inhibition (MEF): inactive; MIC (Staphylococcus aureus [15]): 6.2 µM (≈ 5.42 µg/mL); MIC (Enterococcus faecium): 12 µM (≈ 10.5 µg/mL); Activity (Klebsiella pneumoniae): inactive; Activity (Klebsiella aerogenes): inactive; Activity (Escherichia coli): inactive; Activity (Pseudomonas aeruginosa): inactive; Activity (Acinetobacter baumannii): inactive; Activity (Bacillus subtilis [16]): Active; Activity (Bacillus subtilis [17]): Active; Activity (Bacillus subtilis [18]): inactive; Activity (Bacillus subtilis [19]): inactive; Activity (Bacillus subtilis [20]): inactive; Activity (Staphylococcus aureus [21]): Active
